Published values pooled from the literature.
Each line is one published result; the experiments were not run side by side.
Target: Protein kinase C theta type (PRKCQ, Homo sapiens, UniProt Q04759)

SMILES | assay | setting | measurement | result
COc1ccc2c(c1)O[C@H](c1ccc(OC)c(OC)c1)C[C@@H]2NC(=O)C1(c2ccc3c(c2)OC(F)(F)O3)CC1 | cell-free assay, competition with immobilised ligand | 1 µM | remaining binding | 100%
CN(C)C1CCN(CC#Cc2nn(C3CCCC3)c3nc(NCc4ccccc4)ncc23)C1 (stereo not shown) | enzyme activity, inhibitor, FRET | 0.1 µM | inhibition | -1%
CCN(CC)c1ccc(C2=NNC(=O)CC2C)cc1[N+](=O)[O-] (stereo not shown) | enzyme activity, inhibitor | 10 µM | remaining activity | 98%
CCCS(=O)(=O)Nc1ccc(F)c(C(=O)c2c[nH]c3ncc(-c4ccc(Cl)cc4)cc23)c1F | enzyme activity, inhibitor | 1 µM | inhibition | < 10%
CCCOc1ccc(OC)c(F)c1C(=O)c1ccc(C(=O)N[C@@H]2CNC[C@H]2NC(=O)c2ccc3[nH]ncc3c2)cc1 | enzyme activity, inhibitor | 10 µM | remaining activity | 22%
O=C(NCc1ncc(C(F)(F)F)cc1Cl)c1ccc2c(c1)C1(CCS(=O)(=O)CC1)[C@H](C1CC1)N2S(=O)(=O)c1ccc(F)cc1 | cell-free assay, competition with immobilised ligand | 1 µM | remaining binding | 100%
COc1cc(Cl)c(C(=O)N[C@@H](CN[C@H]2CC[C@@H](N)CC2)Cc2ccc(C#N)cc2)cc1-c1ccc(CN[C@H](C)c2ccc(C)cc2)o1 | enzyme activity, inhibitor | 1 µM | remaining activity | 106%
CCC(=O)N[C@@H]1CC[C@H](C(=O)N(C)c2ccc(-c3nc4ccccc4o3)cc2)C1 | cell-free assay, competition with immobilised ligand | 1 µM | remaining binding | 76%
CNC(=O)c1cc(Oc2ccc(NC(=O)Nc3ccc(Cl)c(C(F)(F)F)c3)cc2)ccn1 | enzyme activity, inhibitor | 0.3 µM | inhibition | 3%
C[C@@H]1CCN(C(=O)CC#N)C[C@@H]1N(C)c1ncnc2[nH]ccc12 | cell-free assay | 0.5 µM | remaining signal | 89%
Cn1cnc(Br)c1C1=CN(c2ncnc3[nH]cnc23)CCS1 | enzyme activity, inhibitor, radiometric | 2 µM | inhibition | 97.9%
O=C1Nc2ccc(Cl)cc2C1=Cc1cc(Cl)c(O)c(Cl)c1 | cell-free assay | 0.5 µM | remaining signal | 105%
COc1cc2ncnc(Nc3ccc(Oc4ccccc4)cc3C)c2cc1OC | enzyme activity, inhibitor | 1 µM | inhibition | 2%
Cc1ccc(Nc2nccc(N(C)c3ccc4c(C)n(C)nc4c3)n2)cc1S(N)(=O)=O | enzyme activity, inhibitor | 10 µM | inhibition | -3%
Nc1nc(Nc2ccc(S(N)(=O)=O)cc2)nn1C(=O)c1c(F)cccc1F | cell-free assay | 0.5 µM | remaining signal | 114%
Cc1sc(C(=O)NC2COC2)cc1-n1cc(NC(=O)Nc2c(F)cccc2Cl)cn1 | enzyme activity, inhibitor | 10 µM | remaining activity | 96.9%

SMILES | assay | setting | measurement | result
Cn1nc(C(F)(F)F)cc1-c1cnc(N2CCc3cc(S(=O)(=O)Nc4c(F)cc(Cl)cc4F)cc(N4CCCC4=O)c32)nc1 | cell-free assay, competition with immobilised ligand | 1 µM | remaining binding | 100%
CC(C)(O)[C@H]1CC[C@H](Nc2ccc3ncc(-c4cccc(C(F)(F)F)c4)n3n2)CC1 | enzyme activity, inhibitor | 1 µM | remaining activity | 86.1%
O=C1NC(=O)c2cc(Nc3ccc(F)cc3)c(Nc3ccc(F)cc3)cc21 | cell-free assay | 0.5 µM | remaining signal | 98.7%
CC/C(=N\NC(=O)NCc1cccc(O)c1)c1ccc(O)c(C)c1O | enzyme activity, inhibitor | 0.1 µM | inhibition | 12.2%
Nc1cnc(N2CCc3cc(S(=O)(=O)Nc4c(F)cc(Cl)cc4F)cc(N4CCCC4=O)c32)nc1 | cell-free assay, competition with immobilised ligand | 1 µM | remaining binding | 89%
Cc1ccc(NC(=O)c2ccc(C)c(C(F)(F)F)c2)cc1C#Cc1nn(C2CCC(O)CC2)c2ncnc(N)c12 (stereo not shown) | cell-free assay | 10 µM | remaining signal | 103%
CC(C)c1ccc(NC(=O)c2cccs2)c(-c2nc3ccccc3[nH]c2=O)c1 | enzyme activity, inhibitor | 1 µM | activity vs control | 83%
CNCc1ccccc1-c1csc([C@H](C)Nc2nc(C)nc3cc(OC)c(OC)cc23)c1 | cell-free assay, competition with immobilised ligand | 1 µM | remaining binding | 100%
C=CC(=O)Nc1cc(Nc2nccc(Nc3cc(Cl)c(F)cc3C(C)(C)O)n2)c(OC)cc1N1CC[C@@H](N(C)C)C1 | enzyme activity, inhibitor | 1 µM | inhibition | 17%
O=C(Nc1cnn(-c2csc(C(=O)NC3COC3)c2)c1)Nc1c(F)cccc1Cl | enzyme activity, inhibitor | 5 µM | remaining activity | 94.7%
CNCc1ccc(-c2cc(-c3nc(-c4ccc(S(=O)(=O)C(C)C)cc4)cnc3N)on2)cc1 | enzyme activity, inhibitor | 2 µM | inhibition | 0%
O=C(NCCCC1CCCCC1)c1ccc(CNC(=O)c2cnn(-c3ccccc3)c2C(F)(F)F)cc1 | cell-free assay, competition with immobilised ligand | 0.1 µM | remaining binding | 100%
Cc1cc(NC(=O)c2cccc3cc(-c4cccc5[nH]nc(N)c45)ccc23)ccc1F | enzyme activity, inhibitor | 0.1 µM | activity vs control | 93%
Cc1c[nH]c2nccc(Oc3c(F)cc(Nc4cc(Cl)nc(N)n4)cc3F)c12 | cell-free assay, competition with immobilised ligand | 0.1 µM | remaining binding | 66%
CC(C)(C)c1nc2c(s1)c1nc(N)ncc1c1ccc(NS(=O)(=O)c3c(F)cccc3F)c(F)c12 | enzyme activity, inhibitor, radiometric | 1 µM | remaining activity | 115%
